Source: ChEMBL document CHEMBL1124299, “Synthesis and thromboxane A2 antagonist activity of N-benzyltrimetoquinol analogues” (J Med Chem, 1988)

Legend:
Rattus norvegicus [1] = species: Rattus norvegicus; experiment: Log of KB that is, inhibition of U-46,619-induced contraction of Rat thoracic aorta in the presence of indomethacin; type: functional
Rattus norvegicus [2] = species: Rattus norvegicus; experiment: Inhibition of U-46,619-induced contraction of Rat thoracic aorta in the presence of indomethacin, at conc 100 uM; type: functional
Method in brief: (§1)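 Rat thoracic aortic strips equilibrated 1 h in Krebs-Henseleit solution containing 3 X 10^-6 M indomethacin; TMQ analogues tested at 100 µM against U46619-induced contraction. Cumulative U46619 concentration-response curves by the van Rossum method. U46619 EC50 read graphically from individual percent response vs log concentration plots and expressed as pD2. Significance level 5% versus control.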

Rattus norvegicus [3] = species: Rattus norvegicus; experiment: Inhibition of U-46,619-induced contraction of Rat thoracic aorta in the presence of indomethacin (control); type: functional; method in brief: as §1
Rattus norvegicus [4] = species: Rattus norvegicus; experiment: Inhibition of U-46,619-induced contraction of Rat thoracic aorta in the presence of indomethacin, KB; type: functional
Homo sapiens [5] = species: Homo sapiens; experiment: Inhibition of 0.5-0.7 uM of U-46,619 induced [14C]5-HT secretion; type: functional
Method in brief: (§2)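 Human platelet-rich plasma from medication-free volunteers. Dense-granule secretion measured as release of radioactivity from prelabeled platelets, induced by ADP or U46619. Inhibitors added 1 min before the inducer, which was used at the minimum concentration giving maximal aggregation. Values are IC50s.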

Homo sapiens [6] = species: Homo sapiens; experiment: Inhibition of 0.5-0.7 uM of U-46,619 induced human platelet aggregation; type: functional
Method in brief: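 Human platelet-rich plasma from donors medication-free for at least 10 days. Born turbidometric aggregation, with U46619 at the minimum concentration giving maximal aggregation. Inhibitor added 1 min before U46619. IC50 taken from the change in light-transmittance amplitude at 4 min.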

Rattus norvegicus [7] = species: Rattus norvegicus; experiment: Inhibition of U-46,619-induced contraction of Rat thoracic aorta in the presence of indomethacin control); type: functional; method in brief: as §1
Homo sapiens [8] = species: Homo sapiens; experiment: Inhibition of 1.5-1.9 uM of ADP-induced human platelet aggregation; type: functional
Method in brief: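 Platelet-rich plasma from human volunteers free of medication for at least 10 days. Turbidometric (Born) aggregation in a dual-channel aggregometer, with ADP at the minimum concentration giving maximal aggregation. Inhibitor added 1 min before ADP. IC50 derived from the change in light-transmittance amplitude at 6 min. Mean ± SEM of three preparations.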

Homo sapiens [9] = species: Homo sapiens; experiment: Inhibition of 0.5-0.7 uM of ADP induced [14C]5-HT secretion; type: functional, organism-based; conditions: in the assay text read “1.5-1.9 uM” for “0.5-0.7 uM”; method in brief: as §2
Rattus norvegicus [10] = species: Rattus norvegicus; experiment: Inhibition against U-46,619-induced contraction of Rat thoracic aorta was determined expressed as pA2; type: functional; conditions: read-out: pA2 (converted)
Rattus norvegicus [11] = species: Rattus norvegicus; experiment: Inhibition of U-46,619-induced contraction of Rat thoracic aorta in the presence of indomethacin(control); type: functional; method in brief: as §1
Rattus norvegicus [12] = species: Rattus norvegicus; experiment: Inhibition of U-46,619-induced contraction of Rat thoracic aorta in the presence of indomethacin; type: functional; method in brief: as §1
Rattus norvegicus [13] = species: Rattus norvegicus; experiment: Inhibition of U-46,619-induced contraction of Rat thoracic aorta expressed as pKB value of the compound; type: functional

| SMILES | IC50 (Homo sapiens [5]) [µM] | IC50 (Homo sapiens [6]) [µM] | IC50 (Homo sapiens [8]) [µM] | IC50 (Homo sapiens [9]) [µM] | pKB (Rattus norvegicus [1]) | pD2 (Rattus norvegicus [2]) | pD2 (Rattus norvegicus [3]) | Kb (Rattus norvegicus [4]) [µM] | pD2 (Rattus norvegicus [7]) | Kb (Rattus norvegicus [10]) [µM] | pD2 (Rattus norvegicus [11]) | Kb (Rattus norvegicus [12]) [µM] | pKB (Rattus norvegicus [13]) |
| --- | --- | --- | --- | --- | --- | --- | --- | --- | --- | --- | --- | --- | --- |
| COc1cc(CC2c3cc(O)c(O)cc3CCN2Cc2ccc(Cl)c(Cl)c2)cc(OC)c1OC (stereo not given) | 264 | 257 |  |  |  | 8.22 |  |  | 8.12 |  |  |  |  |
| COc1cc(CC2c3cc(O)c(O)cc3CCN2Cc2ccc(N)cc2)cc(OC)c1OC (stereo not given) | 27.1 | 27 | 40 | 29.1 | 3.79 | 8.03 | 8.26 | 162 |  |  |  |  |  |
| COc1cc(CC2c3cc(O)c(O)cc3CCN2Cc2ccccc2)cc(OC)c1OC (stereo not given) | 66.4 | 67.4 | 67.5 | 54.1 | 3.86 | 7.86 | 8.11 | 138 |  |  |  |  |  |
| COc1cc(CC2c3cc(O)c(O)cc3CCN2Cc2ccc([N+](=O)[O-])cc2)cc(OC)c1OC (stereo not given) | 269 | 296 | 359 | 289 | 4.05 | 7.84 | 8.21 | 89.1 |  |  |  |  |  |
| COc1cc(CC2c3cc(O)c(O)cc3CCN2Cc2ccc(C)cc2)cc(OC)c1OC (stereo not given) | 40.4 | 55.9 |  |  | 4.26 | 7.58 |  | 55 |  | 30.2 | 8.05 |  |  |

Further lines, with some results ahead:

| IC50 (Homo sapiens [5]) [µM] | IC50 (Homo sapiens [6]) [µM] | IC50 (Homo sapiens [8]) [µM] | IC50 (Homo sapiens [9]) [µM] | SMILES | pKB (Rattus norvegicus [1]) | pD2 (Rattus norvegicus [2]) | pD2 (Rattus norvegicus [3]) | Kb (Rattus norvegicus [4]) [µM] | pD2 (Rattus norvegicus [7]) | Kb (Rattus norvegicus [10]) [µM] | pD2 (Rattus norvegicus [11]) | Kb (Rattus norvegicus [12]) [µM] | pKB (Rattus norvegicus [13]) |
| --- | --- | --- | --- | --- | --- | --- | --- | --- | --- | --- | --- | --- | --- |
| 56.2 | 50.2 |  |  | COc1ccc(CN2CCc3cc(O)c(O)cc3C2Cc2cc(OC)c(OC)c(OC)c2)cc1 (stereo not given) | 4.16 | 7.64 | 8.07 | 69.2 |  |  |  |  |  |
| 128 | 119 |  |  | COc1cc(CC2c3cc(O)c(O)cc3CCN2Cc2ccc(Cl)cc2)cc(OC)c1OC (stereo not given) |  | 8.09 | 8.1 |  |  |  |  |  |  |
| 0.75 | 0.77 |  |  | COc1cc(NCc2ccc3nc(N)nc(N)c3c2C)cc(OC)c1OC [TRIMETREXATE] |  | 6.78 |  |  |  |  |  | 4.26 | 5.37 |
